Experimental data as given in ChEMBL document CHEMBL4145471, “New 1,5 and 2,5-disubstituted tetrazoles-dependent activity towards surface barrier of Candida albicans” (Eur J Med Chem, 2018).

Experiments:
Candida albicans [1] = assay: Synergistic antifungal activity against Candida albicans ATCC 90028 at 1.25 ug/ml after 48 hrs in presence of 40 ug/ml fluconazol by checkerboard assay relative to control; type: functional
Procedure, shortened: (§1)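 Checkerboard per M27-A3 against ATCC 90028: fluconazole at 80–1.25 µg/mL horizontally and partner compound at 80–1.25 µg/mL vertically, 100 µL yeast inoculum per well, 35°C for 48 h. After 48 h, metabolic activity was measured by XTT reduction at 475 nm (660 nm reference) relative to untreated growth control. FIC index is the sum of the FICs; <1 was defined as synergism and >1 as antagonism.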

Candida albicans [2] = assay: Synergistic antifungal activity against Candida albicans ATCC 90028 at 10 ug/ml after 48 hrs in presence of 2.5 ug/ml fluconazol by checkerboard assay relative to control; type: functional
Procedure, shortened: (§2)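 Checkerboard microdilution (M27-A3) on C. albicans ATCC 90028 in RPMI 1640: fluconazole (80-1.25 µg/mL) crossed with tetrazole (80-1.25 µg/mL final), incubated at 35°C for 48 h. Growth by OD405 at 18 and 48 h, endpoint taken as 100% inhibition. FIC index = sum of the two agents' FICs; <1 synergism, >1 antagonism.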

Candida albicans [3] = assay: Synergistic antifungal activity against Candida albicans ATCC 90028 at 2.5 ug/ml after 48 hrs in presence of 10 ug/ml fluconazol by checkerboard assay relative to control; type: functional; procedure, shortened: as §2
Candida albicans [4] = assay: Antifungal activity against Candida albicans ATCC 90028 assessed as metabolic activity at 40 ug/ml after 48 hrs in presence of 5 ug/ml fluconazol by XTT assay relative to control
Caco-2 [5] = assay: Cytotoxicity against human Caco2 cells assessed as reduction in cell viability at 256 ug/ml after 18 hrs by XTT assay ralative to control; type: cell-based; conditions: caco-2, 18 h
Procedure, shortened: (§3)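 Caco-2 cells were exposed to compound at 256, 16 or 0.0313 µg/mL for 18 h, then given XTT reagent for 4–6 h. Absorbance was read at 475 nm with a 660 nm reference, and viability and toxicity were expressed as %. CC50 was taken as the concentration giving 50% viability loss. Means ± SD of three independent experiments, samples in duplicate.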

Caco-2 [6] = assay: Cytotoxicity against human Caco2 cells assessed as reduction in cell viability at 16 ug/ml after 18 hrs by XTT assay ralative to control; type: cell-based; conditions: caco-2, 18 h; procedure, shortened: as §3
Candida albicans [7] = assay: Synergistic antifungal activity against Candida albicans ATCC 90028 at 1.25 ug/ml after 48 hrs in presence of 1.25 ug/ml fluconazol by checkerboard assay relative to control; type: functional; conditions: ATCC 90028, 48 h, read-out: GI; procedure, shortened: as §1
Candida albicans [8] = assay: Antifungal activity against Candida albicans ATCC 90028 assessed as inhibition of metabolic activity at 10 ug/ml after 48 hrs in presence of 1.25 ug/ml fluconazol by XTT assay relative to control; type: functional; conditions: values are per cent of control
Procedure, shortened: (§4)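 Checkerboard against strain ATCC 90028, inoculum per M27-A3: fluconazole 80-1.25 µg/mL on one axis, tetrazole 80-1.25 µg/mL on the other. Plates at 35°C for 48 h, then XTT metabolic reduction read at 475 nm (660 nm reference). Activity is the drop in mean absorbance against untreated growth control. FICs and their summed FIC index are taken at 50% reduction in metabolic activity.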

Candida albicans [9] = assay: Antifungal activity against Candida albicans ATCC 90028 assessed as metabolic activity at 20 ug/ml after 48 hrs in presence of 2.5 ug/ml fluconazol by XTT assay relative to control
Candida albicans [10] = assay: Antifungal activity against Candida albicans ATCC 90028 assessed as metabolic activity at 40 ug/ml after 48 hrs in presence of 1.25 ug/ml fluconazol by XTT assay relative to control
Candida albicans [11] = assay: Antifungal activity against Candida albicans ATCC 90028 at 1 ug/ml after 18 hrs relative to control; type: functional
Procedure, shortened: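 Planktonic broth microdilution per M27-A3 in MOPS-buffered RPMI 1640 (pH 7.0), final inoculum 1.8×10^3 cells/mL, compounds 0.0313–16 µg/mL from 1600 µg/mL stocks in ethanol or DMSO. Incubated at 35°C without agitation; OD405 read at 18 and 48 h. % inhibition was derived from test, sterility (no inoculum) and solvent growth-control wells. Amphotericin B at 0.5 µg/mL served as the 100% control.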

Candida albicans [12] = assay: Synergistic antifungal activity against Candida albicans ATCC 90028 at 80 ug/ml after 48 hrs in presence of 20 ug/ml fluconazol by checkerboard assay relative to control; type: functional
Procedure, shortened: (§5)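 Checkerboard in C. albicans ATCC 90028, inoculum prepared per CLSI M27-A3 in RPMI. Fluconazole serially diluted 80-1.25 µg/mL across the plate against the partner compound at 80-1.25 µg/mL final. Incubated 48 h at 35°C. Metabolic activity read by XTT reduction at 475 nm (660 nm reference), given as % of the untreated growth control.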

Candida albicans [13] = assay: Antifungal activity against Candida albicans ATCC 90028 assessed as inhibition of metabolic activity at 5 ug/ml after 48 hrs in presence of 20 ug/ml fluconazol by XTT assay relative to control; type: functional; conditions: values are per cent of control; procedure, shortened: as §4
Candida albicans [14] = assay: Antifungal activity against Candida albicans ATCC 90028 assessed as inhibition of metabolic activity at 2.5 ug/ml after 48 hrs in presence of 20 ug/ml fluconazol by XTT assay relative to control; type: functional; conditions: values are per cent of control
Procedure, shortened: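 C. albicans ATCC 90028 in checkerboard: fluconazole serial dilutions (80-1.25 µg/mL) crossed with tetrazole (80-1.25 µg/mL final), M27-A3 inoculum in RPMI 1640, 35°C for 48 h. Metabolic activity measured by XTT reduction, read at 475 nm (660 nm reference). Activity expressed relative to untreated growth control absorbance.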

Candida albicans [15] = assay: Antifungal activity against Candida albicans ATCC 90028 assessed as metabolic activity at 20 ug/ml after 48 hrs in presence of 40 ug/ml fluconazol by XTT assay relative to control
Candida albicans [16] = assay: Antifungal activity against Candida albicans ATCC 90028 assessed as metabolic activity at 20 ug/ml after 48 hrs in presence of 20 ug/ml fluconazol by XTT assay relative to control; conditions: ATCC 90028, 48 h
Candida albicans [17] = assay: Antifungal activity against Candida albicans ATCC 90028 assessed as inhibition of metabolic activity at 1.25 ug/ml after 48 hrs in presence of 80 ug/ml fluconazol by XTT assay relative to control; type: functional; conditions: values are per cent of control; procedure, shortened: as §4
Candida albicans [18] = assay: Antifungal activity against Candida albicans ATCC 90028 assessed as metabolic activity at 80 ug/ml after 48 hrs in presence of 1.25 ug/ml fluconazol by XTT assay relative to control
Candida albicans [19] = assay: Synergistic antifungal activity against Candida albicans ATCC 90028 at 20 ug/ml after 48 hrs in presence of 80 ug/ml fluconazol by checkerboard assay relative to control; type: functional; procedure, shortened: as §5

Structure (SMILES) | growth inhibition (GI) (Candida albicans [1]) | growth inhibition (GI) (Candida albicans [2]) | growth inhibition (GI) (Candida albicans [3]) | Metabolic activity (Candida albicans [4]) | Activity (Caco-2 [5]) | Activity (Caco-2 [6]) | inhibition of growth at 1.25 µg/mL (Candida albicans [7]) | residual activity (Candida albicans [8]) | Metabolic activity (Candida albicans [9]) | Metabolic activity (Candida albicans [10]) | Activity (Candida albicans [11]) | growth inhibition (GI) (Candida albicans [12]) | residual activity (Candida albicans [13]) | residual activity (Candida albicans [14]) | Metabolic activity (Candida albicans [15]) | Metabolic activity at 20 µg/mL (Candida albicans [16]) | residual activity (Candida albicans [17]) | Metabolic activity (Candida albicans [18]) | growth inhibition (GI) (Candida albicans [19])
ClCCCn1nnnc1-c1ccccc1Cl | 99.16% | 99.41% | 99.75% | 100% | 63.27% | 25.49% | 99.7% | 73.65% | 81.5% | 13.59% | 93.49% | 99.74% | 73.79% | 68.53% | 82.92% | 67.8% | 62.42% | 2.6% | 99.33%
Cc1ccc(-c2nnn(CCCN3CCOCC3)n2)cc1 | 99.36% | 98.46% | 99.09% | 100% | 13.04% | 27.73% | 99% | 100% | 71.88% | 40.06% | 57.6% | 99.71% | 93.31% | 86.25% | 93.5% | 61.7% | 100% | 100% | 99.26%
CCOC(=O)CCn1nnc(-c2ccccc2)n1 | 99.46% | 99.62% | 99.49% | 100% | 45.49% | 50.46% | 99.8% | 90.58% | 80.61% | 66.6% | 85.06% | 99.59% | 67.66% | 67.39% | 99.65% | 57.3% | 66.82% | 41.98% | 99.25%
